Only a selection was taken, and hits are over-represented in it overall.
CHOP UPR activ: apoptotic UPR (CHOP) activation; CHO-CHOP luciferase reporter, luminescence; percent of tunicamycin response over DMSO baseline; activation, % at 10 µM; AID 449763; actives 0.34% (n = 330,000);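 active means at 10 µM dose, activation of 40% or more, normalized to positive control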
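System: CHO-CHOP luciferase reporter cell line; amount: 500 cells/well; buffer or medium: F12 medium containing 10% fetal bovine serum; incubation: 6 h compound exposure at 37 °C after overnight seeding; measured by: luciferase luminescence after 10 min with Steady-Glo reagent; evaluation: % reporter activation, DMSO baseline versus tunicamycin full activation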
VLA-4 inh: inhibition in a human VLA-4 binding assay. inhibition, % (about 7 µM as worked out from the volumes in the protocol). P13612. VLA-4 expressing cells, ligand binding flow cytometry. actives 0.2% (n = 330,000); in the data active means inhibition above about 50%
UPR XBP1 act: activators of adaptive arm of unfolded protein response (XBP1); actives 0.33% (n = 330,000); activation, % at 20 µM; CHO-XBP1 luciferase reporter, IRE1-XBP1 UPR activation, luminescence; percent of tunicamycin response, DMSO as zero;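 active means versus positive control, 20 µM dose yields 30% or more activation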
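assay system = CHO-XBP1 luciferase reporter cells | amount = 1000 cells/well | buffer or medium = F12 plus 10% FBS | compound dosing = single point, 20 µM final compound, 1% DMSO | incubation = 16-18 h cell attachment at 37 °C, then 6 h compound exposure | detection = Steady-Glo luminescence read | controls = tunicamycin 10 µg/mL and vehicle-only wells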
B2AR ag: human beta-2 adrenergic receptor agonism by FAP; P07550; Am2.2-beta2AR cells, FAP receptor internalization, flow cytometry; response, % (test concentration not listed); actives 0.43% (n = 340,000);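 active means response above a set limit, near 3 SD of response in nonfluorescent compounds, cut at about 42% in these data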
Target sequence (P07550 whole entry, looked up): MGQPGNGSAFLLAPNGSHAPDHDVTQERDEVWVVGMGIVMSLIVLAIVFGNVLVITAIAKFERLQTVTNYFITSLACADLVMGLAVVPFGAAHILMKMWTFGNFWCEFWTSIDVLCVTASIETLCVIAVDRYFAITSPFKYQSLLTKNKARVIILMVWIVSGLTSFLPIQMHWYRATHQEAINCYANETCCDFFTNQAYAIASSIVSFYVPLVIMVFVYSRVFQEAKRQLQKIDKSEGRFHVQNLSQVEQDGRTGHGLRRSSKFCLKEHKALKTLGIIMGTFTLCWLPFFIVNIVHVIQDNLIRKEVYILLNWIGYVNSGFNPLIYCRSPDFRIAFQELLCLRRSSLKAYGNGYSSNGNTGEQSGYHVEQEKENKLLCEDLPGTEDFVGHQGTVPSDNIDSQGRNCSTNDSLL
CHOP inh: blocks CHOP induction under ER stress; actives 3.8% (n = 220,000); CHO-K1 CHOP-promoter luciferase, tunicamycin-induced, 15-18 h; inhibition, % at 10 µM;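 active means compounds that reduced the stress-induced luciferase reporter signal by more than about 70% of percent inhibition, limit read from the data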
A number is an active result; – = inactive; · = not tested or not shown.

SMILES	CHOP UPR activ	VLA-4 inh	UPR XBP1 act	B2AR ag	CHOP inh
CC(/C=N/NC(=O)Cc1cccs1)=C\c1ccccc1	–	–	–	–	–
CN(C)c1ccc(S(=O)(=O)NCC(=O)NCCC2=CCCCC2)cc1[N+](=O)[O-]	–	–	–	–	·
O=C1COc2ccc(N3C(=O)C=CC3=O)cc2N1	–	–	–	·	95
COc1ccc(NC(=O)Cn2cnc3c(cnn3-c3ccc(C)c(C)c3)c2=O)c(OC)c1	–	–	–	–	82
O=C(COc1cccc(Br)c1)N/N=C/C(=O)c1ccccc1	–	–	–	–	79.7
N#Cc1cc(Sc2ccccn2)c(Sc2ccccn2)cc1C#N	–	–	–	58.0	–
Cc1ccc(NS(=O)(=O)c2ccc(NC(=O)C(C)Sc3ccc(Cl)cc3)cc2)c(C)c1 (centres undefined)	–	–	–	–	83
Cn1c(N)c(C(=O)COC(=O)Cc2ccc(Cl)cc2)c(=O)n(C)c1=O	–	·	–	–	·
CCCn1c(N)c(C(=O)COc2ccc(Br)cc2F)c(=O)n(C)c1=O	–	–	–	–	–
CC(C)c1cc(Br)ccc1OCCCN1C(=O)NC(C)(C)C1=O	–	–	–	–	73.0
COc1ccc(/C=C2\SC(=S)N(CCC(=O)Nc3ccc(C(=O)O)cc3)C2=O)cc1	–	–	–	–	·
O=C(Cc1ccccc1F)Nc1nc(-c2ccc(F)c(F)c2)cs1	–	–	–	–	·
CCOc1ccc(N2C(=O)CC(SC(=NC)Nc3ccc4c(c3)OCO4)C2=O)cc1 (centres undefined)	–	–	–	–	73
Cc1nc2ncnn2c(N2CCN(c3cccc(C(F)(F)F)c3)CC2)c1C	–	–	–	–	73
Cc1ccc(OCCCC(=O)Nc2ccc(Br)cc2)cc1	–	–	–	–	74.2
CCc1nc(C)cn1S(=O)(=O)c1ccc2c(c1)OCCO2	·	·	·	–	·
CC(C)CNC(=O)c1cccc(NC(=O)Cc2ccc(Br)cc2)c1	–	–	–	–	–
CCOC(=O)C(=CNc1ccc2c(c1)nnn2-c1ccc(Cl)cc1)C(=O)OCC	–	–	–	–	78.8
CC(=O)N1CCN(c2ccc(NC(=S)NC(=O)COc3ccc(C(C)(C)C)cc3)cc2)CC1	–	–	–	–	76
O=C(NNC(=O)c1cccc(S(=O)(=O)N2CCN(c3ccccc3)CC2)c1)c1ccc(Cl)cc1	–	–	–	–	83
CCC(CC)C(=O)Nc1cc(C)c2c(=O)oc3ccccc3c2n1	–	–	–	–	79
CCN1C(=Nc2ccc(Cl)cc2)SC/C1=C\C(=O)OC	–	–	–	–	82
Cc1cccc(CN(CC(=O)N/N=C/c2ccco2)S(=O)(=O)c2ccc(Cl)cc2)c1	–	–	–	–	–
COc1ccc(NC(=O)NCCCN2CCN(c3cc(C)ccc3C)CC2)cc1	–	–	–	–	71.6
CC(C)(c1ccccc1)c1ccc(OCCn2cnc3ccccc3c2=O)cc1	–	–	–	–	77
SMILES	CHOP UPR activ	VLA-4 inh	UPR XBP1 act	B2AR ag	CHOP inh
CCn1c(-c2cc(-c3cc(C)ccc3C)nc3ccccc23)n[nH]c1=S	–	–	–	–	–
Cc1cccc(NC(=O)COC(=O)CCc2ccc(S(=O)(=O)N3CCOCC3)cc2)c1C	–	–	–	–	–
COc1cc(/C=C2/C(=N)N3C=CSC3=NC2=O)ccc1OCCOc1ccc(NC(C)=O)cc1	–	–	–	–	–
COc1ccccc1C(=O)Nc1ccc(N2CCCCC2)cc1	–	–	–	–	–
C/C(=N\NC(=O)COc1ccc(C(C)(C)C)cc1)c1cc2ccccc2o1	–	–	–	–	74
Fc1ccc(NC(=S)N2CCN(c3cccc(C(F)(F)F)c3)CC2)cc1	–	–	–	–	–
O=C(COC(=O)COc1ccccc1)NC1CCCC1	–	–	–	–	·
CC1CCCC(n2c(=S)[nH]c3ccccc3c2=O)C1C (centres undefined)	–	–	–	–	94
O=c1[nH]nc(CNc2ccc(Cl)cc2Cl)c2ccccc12	–	–	–	–	70.8
Cc1ccc(NC(=O)c2ccc(C)c(NC3=NC4CS(=O)(=O)CC4S3)c2)cc1C (centres undefined)	–	–	–	–	·
Cc1ccc(C(O)(c2ccccc2)c2ccccc2C(C)N(C)C)c(C)c1 (centres undefined)	–	–	–	–	95.8

Screens as filed in PubChem BioAssay.
